Laboratory results taken from ChEMBL document CHEMBL4004797, “Design and synthesis of formononetin-dithiocarbamate hybrids that inhibit growth and migration of PC-3 cells via MAPK/Wnt signaling pathways” (Eur J Med Chem, 2017).
pIC50: −log10 of the molar value. Calls of active or inactive are those of the source. The rule behind the calls is not given here.

Assays:
MGC-803 = assay: Cytotoxicity against human MGC803 cells assessed as inhibition of cell viability after 48 hrs by MTT assay; format: functional, cell-based; conditions: MGC-803, 48 h
How it was run: (§1)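 Cells grown in RPMI 1640 with 10% FBS, penicillin and streptomycin at 37 °C under 5% CO2. After 24 h, medium replaced with medium containing various concentrations. Exposure 48 h, then MTT read-out at 570 nm. IC50 is the concentration giving 50% proliferation inhibition, from dose-response curves; mean ± SD of three independent experiments.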

ECa-109 cell line = assay: Cytotoxicity against human EC109 cells assessed as inhibition of cell viability after 48 hrs by MTT assay; format: functional, cell-based; conditions: ECa-109, 48 h; how it was run: as §1
PC-3 [1] = assay: Cytotoxicity against human PC3 cells assessed as inhibition of cell viability after 48 hrs by MTT assay; format: functional, cell-based; conditions: for pIC50: PC-3, 48 h; how it was run: as §1
GES1 = assay: Cytotoxicity against human GES-1 cells assessed as inhibition of cell viability after 48 hrs by MTT assay; format: cell-based; conditions: GES1, 48 h; how it was run: as §1
PC-3 [2] = assay: Cytotoxicity against human PC3 cells assessed as inhibition of cell growth at 2.5 uM after 6 to 12 hrs by MTT assay; format: functional, cell-based
PC-3 [3] = assay: Anticlonogenic activity against human PC3 cells assessed as colony formation efficiency at 2.5 uM after 1 week by crystal violet staining-based assay relative to control; format: functional
How it was run: (§2)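 PC-3 cells seeded, grown 24 h, then given fresh medium containing a range of concentrations and treated for one week. Washed with PBS, fixed in 4% paraformaldehyde, stained with 0.1% crystal violet, imaged. Colonies counted and colony formation efficiency calculated relative to control. Three independent experiments.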

PC-3 [4] = assay: Anticlonogenic activity against human PC3 cells at 2.5 uM after 1 week by crystal violet staining-based assay; format: functional, cell-based; how it was run: as §2
Homo sapiens = species on record: Homo sapiens; assay: Inhibition of ERK phosphorylation in human PC3 cells after 48 hrs by Western blot analysis; format: cell-based
How it was run: (§3)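 PC-3 cells exposed 48 h to 0, 0.1, 0.5 or 2.5 μM. RIPA lysates, BCA protein assay, SDS-PAGE, nitrocellulose transfer, 5% milk block, primary antibodies overnight at 4 °C against p-ERK, p-c-Jun, c-Myc, p38 and p-p38, secondary 1:5000 for 2 h, ECL detection. Levels quantified from three independent experiments.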

[5] = target: Transcription factor Jun (Homo sapiens) (UniProt P05412); assay: Inhibition of c-Jun phosphorylation in human PC3 cells after 48 hrs by Western blot analysis; format: cell-based; how it was run: as §3
Chain of Transcription factor Jun (Homo sapiens) (P05412 whole entry): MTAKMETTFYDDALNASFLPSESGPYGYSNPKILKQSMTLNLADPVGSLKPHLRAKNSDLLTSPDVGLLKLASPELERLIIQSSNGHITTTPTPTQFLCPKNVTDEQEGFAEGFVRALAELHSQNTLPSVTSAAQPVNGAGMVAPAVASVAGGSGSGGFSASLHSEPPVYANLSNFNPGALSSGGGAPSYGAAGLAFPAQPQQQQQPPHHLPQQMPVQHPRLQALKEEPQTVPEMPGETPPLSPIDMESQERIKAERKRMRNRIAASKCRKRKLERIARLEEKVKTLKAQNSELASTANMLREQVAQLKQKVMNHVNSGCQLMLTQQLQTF

PC-3 [6] = assay: Downregulation of p38 levels in human PC3 cells after 48 hrs by Western blot analysis; format: functional, cell-based; how it was run: as §3
[7] = target: MAP kinase p38 (Homo sapiens) (UniProt O15264+Q15759+Q16539+P53778); assay: Inhibition of p38 phosphorylation in human PC3 cells after 48 hrs by Western blot analysis; format: cell-based; how it was run: as §3
PC-3 [8] = assay: Cell cycle arrest in human PC3 cells assessed as accumulation at G1 phase at 0.1 uM after 48 hrs by propidium iodide staining-based flow cytometric method (reference value: 54.65%); format: functional
PC-3 [9] = assay: Cell cycle arrest in human PC3 cells assessed as accumulation at S phase at 0.1 uM after 48 hrs by propidium iodide staining-based flow cytometric method (reference value: 26.54%); format: functional
PC-3 [10] = assay: Cell cycle arrest in human PC3 cells assessed as accumulation at G2 phase at 0.1 uM after 48 hrs by propidium iodide staining-based flow cytometric method (reference value: 18.31%); format: functional
PC-3 [11] = assay: Cell cycle arrest in human PC3 cells assessed as accumulation at G1 phase at 0.5 uM after 48 hrs by propidium iodide staining-based flow cytometric method (reference value: 54.65%); format: functional
PC-3 [12] = assay: Cell cycle arrest in human PC3 cells assessed as accumulation at S phase at 0.5 uM after 48 hrs by propidium iodide staining-based flow cytometric method (reference value: 26.54%); format: functional
PC-3 [13] = assay: Cell cycle arrest in human PC3 cells assessed as accumulation at G2 phase at 0.5 uM after 48 hrs by propidium iodide staining-based flow cytometric method (reference value: 18.31%); format: functional
PC-3 [14] = assay: Cell cycle arrest in human PC3 cells assessed as accumulation at G1 phase at 2.5 uM after 48 hrs by propidium iodide staining-based flow cytometric method (reference value: 54.65%); format: functional
PC-3 [15] = assay: Cell cycle arrest in human PC3 cells assessed as accumulation at S phase at 2.5 uM after 48 hrs by propidium iodide staining-based flow cytometric method (reference value: 26.54%); format: functional
PC-3 [16] = assay: Cell cycle arrest in human PC3 cells assessed as accumulation at G2 phase at 2.5 uM after 48 hrs by propidium iodide staining-based flow cytometric method (reference value: 18.31%); format: functional
PC-3 [17] = assay: Downregulation of cyclin D1 levels in human PC3 cells after 48 hrs by Western blot method; format: functional, cell-based
How it was run: (§4)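 PC-3 cells treated 48 h at 0, 0.1, 0.5 or 2.5 μM, then lysed in RIPA buffer with protease inhibitors. Protein measured by BCA, separated by SDS-PAGE, transferred to nitrocellulose, blocked in 5% milk, probed overnight at 4 °C for cyclin D1, CDK4, cyclin A and cyclin B1, detected by ECL. Bands quantified; three independent experiments.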

PC-3 [18] = assay: Downregulation of CDK4 levels in human PC3 cells after 48 hrs by Western blot method; format: functional, cell-based; how it was run: as §4
PC-3 [19] = assay: Induction of apoptosis in human PC3 cells assessed as early apoptotic cells at 0.1 uM after 48 hrs by annexin V-FITC/propidium iodide staining-based flow cytometric method (reference value: 4.7%); format: functional
PC-3 [20] = assay: Induction of apoptosis in human PC3 cells assessed as early apoptotic cells at 0.5 uM after 48 hrs by annexin V-FITC/propidium iodide staining-based flow cytometric method (reference value: 4.7%); format: functional
PC-3 [21] = assay: Induction of apoptosis in human PC3 cells assessed as early apoptotic cells at 2.5 uM after 48 hrs by annexin V-FITC/propidium iodide staining-based flow cytometric method (reference value: 4.7%); format: functional
PC-3 [22] = assay: Induction of apoptosis in human PC3 cells assessed as late apoptotic cells at 0.1 uM after 48 hrs by annexin V-FITC/propidium iodide staining-based flow cytometric method (reference value: 1.3%); format: functional
PC-3 [23] = assay: Induction of apoptosis in human PC3 cells assessed as late apoptotic cells at 0.5 uM after 48 hrs by annexin V-FITC/propidium iodide staining-based flow cytometric method (reference value: 1.3%); format: functional
PC-3 [24] = assay: Induction of apoptosis in human PC3 cells assessed as late apoptotic cells at 2.5 uM after 48 hrs by annexin V-FITC/propidium iodide staining-based flow cytometric method (reference value: 1.3%); format: functional
PC-3 [25] = assay: Upregulation of Bax levels in human PC3 cells at 0.1 to 2.5 uM after 48 hrs by Western blot method; format: functional, cell-based
How it was run: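 Bax protein measured by Western blot in PC-3 cells after 48 h at 0, 0.1, 0.5 or 2.5 μM: RIPA lysis, SDS-PAGE, nitrocellulose transfer, overnight primary antibody at 4 °C, ECL detection.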

PC-3 [26] = assay: Antimigratory activity in human PC3 cells at 0.1 to 2.5 uM after 48 hrs by Hoechst 33258 staining-based transwell assay; format: functional, cell-based
How it was run: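 Transwell migration: upper chamber holds 10^4 PC-3 cells in medium with 1% FBS plus 0, 0.1, 0.5 or 2.5 μM compound. Lower chamber holds medium with 20% FBS as chemoattractant. After 48 h both chambers washed with PBS, stained with Hoechst 33258, and migrated cells counted by high-content imaging. Three independent experiments.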

PC-3 [27] = assay: Upregulation of Axin levels in human PC3 cells after 48 hrs by Western blot method; format: functional, cell-based
How it was run: (§5)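 Wnt pathway proteins probed by Western blot in PC-3 cells after 48 h at 0, 0.1, 0.5 or 2.5 μM. RIPA lysis, SDS-PAGE, nitrocellulose, overnight primary antibody at 4 °C, ECL detection. Expression quantified from three independent experiments.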

PC-3 [28] = assay: Downregulation of beta-catenin levels in human PC3 cells after 48 hrs by Western blot method; format: functional, cell-based; how it was run: as §5
PC-3 [29] = assay: Downregulation of TCF4 levels in human PC3 cells after 48 hrs by Western blot method; format: functional, cell-based; how it was run: as §5
[30] = target: Myc proto-oncogene protein (Homo sapiens) (UniProt P01106); assay: Inhibition of c-Myc expression in human PC3 cells after 48 hrs by Western blot analysis
Chain of Myc proto-oncogene protein (Homo sapiens) (P01106 whole entry): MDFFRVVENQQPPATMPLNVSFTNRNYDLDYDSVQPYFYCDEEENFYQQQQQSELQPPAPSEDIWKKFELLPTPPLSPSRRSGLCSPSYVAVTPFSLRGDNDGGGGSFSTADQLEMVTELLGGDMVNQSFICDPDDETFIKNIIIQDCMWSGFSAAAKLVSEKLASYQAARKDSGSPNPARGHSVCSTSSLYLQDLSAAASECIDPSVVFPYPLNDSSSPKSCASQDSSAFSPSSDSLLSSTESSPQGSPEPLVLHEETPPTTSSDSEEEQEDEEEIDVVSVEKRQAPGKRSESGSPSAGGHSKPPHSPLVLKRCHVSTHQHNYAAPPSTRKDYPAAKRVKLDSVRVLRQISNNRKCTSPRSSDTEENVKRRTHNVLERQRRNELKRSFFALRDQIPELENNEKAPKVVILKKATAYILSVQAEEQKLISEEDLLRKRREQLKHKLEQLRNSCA

COc1ccc(-c2coc3cc(OCCCSC(=S)N4CCN(c5ccccn5)CC4)ccc3c2=O)cc1
pIC50 (MGC-803): 4.38 | pIC50 (ECa-109 cell line): 4.42 | pIC50 (PC-3 [1]): 4.76

COc1ccc(-c2coc3cc(OCCCCSC(=S)N4CCN(C(=O)OC(C)(C)C)CC4)ccc3c2=O)cc1
pIC50 (MGC-803): 4.50 | pIC50 (ECa-109 cell line): 5.05 | pIC50 (PC-3 [1]): 5.34

COc1ccc(-c2coc3cc(OCCCBr)ccc3c2=O)cc1
pIC50 (MGC-803): 4.19 | pIC50 (ECa-109 cell line): 4.40 | pIC50 (PC-3 [1]): 4.20

COc1ccc(-c2coc3cc(OCCCSC(=S)N4CCN(C(=O)OC(C)(C)C)CC4)ccc3c2=O)cc1
pIC50 (MGC-803): 5.22 | pIC50 (ECa-109 cell line): 5.45 | Activity (PC-3 [1]): Dose-dependent effect | pIC50 (PC-3 [1]): 5.71 | pIC50 (GES1): < 4.00 | growth inhibition (GI) (PC-3 [2]): Active | Activity (PC-3 [3]): 6% | Activity (PC-3 [4]): Dose-dependent effect | inhibition (Homo sapiens): Dose-dependent effect | inhibition [5]: Dose-dependent effect | Activity (PC-3 [6]): Dose-dependent effect | inhibition [7]: Dose-dependent effect | Activity (PC-3 [8]): 55.6% | Activity (PC-3 [9]): 26.75% | Activity (PC-3 [10]): 17.3% | Activity (PC-3 [11]): 61.29% | Activity (PC-3 [12]): 29.69% | Activity (PC-3 [13]): 9.1% | Activity (PC-3 [14]): 83.32% | Activity (PC-3 [15]): 10.33% | Activity (PC-3 [16]): 3.66% | Activity (PC-3 [17]): Dose-dependent effect | Activity (PC-3 [18]): Dose-dependent effect | Activity (PC-3 [19]): 6.2% | Activity (PC-3 [20]): 5.7% | Activity (PC-3 [21]): 5.5% | Activity (PC-3 [22]): 1.1% | Activity (PC-3 [23]): 1.3% | Activity (PC-3 [24]): 0.9% | Activity (PC-3 [25]): inactive | Activity (PC-3 [26]): Dose-dependent effect | Activity (PC-3 [27]): Dose-dependent effect | Activity (PC-3 [28]): Dose-dependent effect | Activity (PC-3 [29]): Dose-dependent effect | inhibition [30]: Dose-dependent effect

COc1ccc(-c2coc3cc(OCCCSC(=S)N4CCN(C(C)=O)CC4)ccc3c2=O)cc1
pIC50 (MGC-803): 4.40 | pIC50 (ECa-109 cell line): 4.61 | pIC50 (PC-3 [1]): 5.37

COc1ccc(-c2coc3cc(O)ccc3c2=O)cc1 [FORMONONETIN]
pIC50 (MGC-803): < 4.00 | pIC50 (ECa-109 cell line): < 4.00 | pIC50 (PC-3 [1]): 4.24

COc1ccc(-c2coc3cc(OCCCCBr)ccc3c2=O)cc1
pIC50 (MGC-803): 4.28 | pIC50 (ECa-109 cell line): 4.18 | pIC50 (PC-3 [1]): 4.25

COc1ccc(-c2coc3cc(OCCCSC(=S)N4CCOCC4)ccc3c2=O)cc1
pIC50 (MGC-803): 4.30 | pIC50 (ECa-109 cell line): 4.47 | pIC50 (PC-3 [1]): 4.56

COc1ccc(-c2coc3cc(OCCCCCBr)ccc3c2=O)cc1
pIC50 (MGC-803): < 4.00 | pIC50 (ECa-109 cell line): 4.23 | pIC50 (PC-3 [1]): 4.35

COc1ccc(-c2coc3cc(OCCSC(=S)N4CCN(C(=O)OC(C)(C)C)CC4)ccc3c2=O)cc1
pIC50 (MGC-803): 4.94 | pIC50 (ECa-109 cell line): 5.39 | pIC50 (PC-3 [1]): 5.44

COc1ccc(-c2coc3cc(OCCCSC(=S)N4CCN(Cc5ccccc5)CC4)ccc3c2=O)cc1
pIC50 (MGC-803): 4.36 | pIC50 (ECa-109 cell line): 4.60 | pIC50 (PC-3 [1]): 4.83

CCN1CCN(C(=S)SCCCOc2ccc3c(=O)c(-c4ccc(OC)cc4)coc3c2)CC1
pIC50 (MGC-803): 4.27 | pIC50 (ECa-109 cell line): 4.43 | pIC50 (PC-3 [1]): 5.15

O=c1[nH]cc(F)c(=O)[nH]1 [FLUOROURACIL]
pIC50 (MGC-803): 5.14 | pIC50 (ECa-109 cell line): 4.99 | pIC50 (PC-3 [1]): 4.53

COc1ccc(-c2coc3cc(OCCCSC(=S)N4CCCC4)ccc3c2=O)cc1
pIC50 (MGC-803): 4.40 | pIC50 (ECa-109 cell line): 4.51 | pIC50 (PC-3 [1]): 4.71

COc1ccc(-c2coc3cc(OCCCSC(=S)N4CCN(C)CC4)ccc3c2=O)cc1
pIC50 (MGC-803): 4.66 | pIC50 (ECa-109 cell line): 4.62 | pIC50 (PC-3 [1]): 5.66

COc1ccc(-c2coc3cc(OCCBr)ccc3c2=O)cc1
pIC50 (MGC-803): < 4.00 | pIC50 (ECa-109 cell line): 4.26 | pIC50 (PC-3 [1]): 4.38
